Assay results published in the EternaBench riboswitch data.

System: MS2 coat protein
Test: apparent Kd, MS2 coat protein; higher = weaker binding; RNA-MaP array; FMN 200 µM where present
Summary of the method: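 The titrant was SNAP-549-labelled MS2 coat protein, run from 0.7 or 1.5 nM in doubling steps to 3 µM. It was applied to designs transcribed by stalled E. coli RNA polymerase on Illumina sequencing-chip clusters, without ligand first and then with constant ligand, in 100 mM Tris-HCl pH 7.5, 80 mM KCl, 4 mM MgCl2, BSA, DTT, yeast tRNA and Tween-20. The apparent Kd is the median of filtered per-cluster binding-curve fits, with green signal normalised to red-channel RNA signal and control-cluster median Fmax.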

[1] = designed as: OFF switch for flavin mononucleotide, no ligand
[2] = ligand present: flavin mononucleotide, designed as: OFF switch for flavin mononucleotide
[3] = designed as: ON switch for flavin mononucleotide, no ligand
[4] = ligand present: flavin mononucleotide, designed as: ON switch for flavin mononucleotide

Sequence	apparent Kd [1] [nM]	apparent Kd [2] [nM]	apparent Kd [3] [nM]	apparent Kd [4] [nM]
AAUAUAAGAGCUGGAAAUAACUCAACAUGAGGAUCACCCAUGUAGGAUAUCAGCACGAUAAGUGCUGAGAAGGACAUCCAGCUC	14.4	14.6	–	–
GGAGCAGGGUCAGGAUAUGUAAGUAGACGGCAAAUAGAAGGGACAUGAGGAUCACCCAUGUAACAUUAAAAUGAAGCAAGGGAG	59.1	71.1	–	–
AGGCAGGACCAGAAGGACAUGAGGAUCACCCAUGUAGGAUAUGGGCGUGGUUUAUGGGUACCUGGGAGAAUGACUGGGUUGUCA	–	–	363	29.4
GGACGUCACAUUAACAUGAGGAUCACCCAUGUCAAAGGACAUGAGGAUAUGGAUCCUAAUUGGAUCCAGAAGGCAUGGACGUCC	–	–	398	34.3
AAAGUGUGAGGAUAUUCGUAGUACACGGAGACGUGUAUUACGGAGAAGGCACAUGAGGAUCACCCAUGUUCCUU	20.4	143	–	–
AGUGAGGGAGGAUAUACGUUGGUAUCACUGCAUUCGUCGUCACAUGAGGAUCACCCAUGUAGAAGGCCCGAGAG	28.8	79.1	–	–
AAGUUGGUAGGAUAUACGUGCAAUUGGUGUGUCCGGAAAAAACAUGAGGAUCACCCAUGUAGAAGGACCAAAAA	49.3	57.5	–	–
AAUAAACUCACAGGAUAUAGCAGAGGUCGCCUGAACUUACAGGCGACGAUGCUAGAAGGGUGACCACAUGAGGAUCACCCAUGU	–	–	825	136
CUUUCGUGAGGAUAUGUGGCUUCGAUCGUGAGAUCGAAACUACAGAAGGCACAUGAGGAUCACCCAUGUUCCUC	33.9	540	–	–
UGGUACAUCGGAGGAUAUCAUGUGUAAACAUGAGGAUCACCCAUGUCGUACGAGAGUACGGAGAUUGAGAAGGCCGAUGUACCU	–	–	88.7	16.5
GUAGAGGAUUGAGGAUAUGCAGAGAGAUCAUGCGCGUCGCGCACAUGAGGAUCACCCAUGUAAGAGCAGAAGGUAACUAUGGAC	79.9	49.3	–	–
GGCGGCGCGGGCCACCGCAGGGCCAGAAGGACAUGAGGAUCACCCAUGUGGCAGAACAGGGCGGUGUAGGAUAUGGCAGGCUCG	35.5	76.2	–	–
UAAUUUAUACAGAAGGGAAACAUGAGGAUCACCCAUGACAUGAGGAUCACCCAUGUUUAAUUAUUUCAGGAUAUGUAAAAUAAU	–	–	159	70.5
CAUUAAUUCAUUAUAGUAAUUAUACAGGAUAUGUAACAUGAGGAUCACCCAUGUAUUCUUGGUUAACAGAAGGGUAUUACUUGU	17.5	27.6	–	–
UUACUCAUGUAAGGAUAUGCAGCCGUUUCGGCUGCAGAAGGUACUAUAAUACAUGAGGAUCACCCAUGUCUUUUUAAUUUAGAU	–	–	195	77
GGAAAUCAUGUAGGAUAUGCAUGGCGAAGCUACGCAGAAGGACAUGAGGAUCACCCAUGUUCUGGCUACCGGAUACGGUGGCAA	20.7	94.3	–	–
AGUCUGCUAGGAUAUACAUGAGGAUCACCCAUGUCUAUCAAAAGACUAUUAACCUGGUGUAGAAGGAGCUUGUA	11.1	12.5	–	–
ACUAGAUGAGGAUAUGCAUGUUUUCGUGUUCUUCUAGAUUAACAUGAGGAUCACCCAUGUAGAAGGCGUCAUAU	48.4	134	–	–
CGAUAGGACAGAGGAUAUACACAUGAGGAUCACCCAUGUGAUUUCAACGCGAAAGCGCCAAACAUGUAGAAGGCUGUCCUAUCG	25.9	16.4	–	–
UGAUCGAGAGAUCUUAGAUUCUGGUAGGAUAUACAUUAUGUUUGAUAUACAUGAGGAUCACCCAUGUAGAAGGACUAGAGUCUA	7.34	15.9	–	–
UCUCAGUCAGGAUAUCGUUAAUUUAAUUGUUUGUAUUAGUUCGAGAAGGGACAUGAGGAUCACCCAUGUACUCA	34	94.6	–	–
UUCAGACAUGAGGAUCACCCAUGUGAGGAUAUGAUGCGAUCGUCGAAAGACGAUAGCAUCAGAAGGCACAUAUG	167	315	–	–
AUUUUGUGAGGAUAUGUGGCUUCGAUCGUAAAAUCGAGGCUACAGAAGGCACAUGAGGAUCACCCAUGUUCCUA	19	205	–	–
UUUUAACAUGAGGAUCACCCAUGUGAGGAUAUCGAAAUUUAUAUUAAUAUUAAUAUUACGAGAAGGCACAUUUU	77.8	101	–	–
AAGGGCGUGAUAACGCUCAUUAAAACAUGAGGAUCACCCAUGUAGGAUAUCCUACCGAAAUGGUAGGAGAAGGACAAGCAAUGA	21.9	20.8	–	–
AGGUAACAUGAGGAUCACCCAUGUCAGGAUAUCAGGAAGAUUAGAAUAGAGUAGAGGAUGAGAAGGGACUAUAU	32	30.3	–	–
AUCAGCUCGUCAGGAUAUACGUCACUGCGUCAGCAGUGUGGAAAGAUCACAUGAGGAUCACCCAUGUAGAAGGGACGAGCUGAU	36.2	279	–	–
CCACGACCGGAGAAGGCAGUUUGUGGGCCUGUUCCUGUCGGAUACAUGAGGAUCACCCAUGUACCUGAGGAUAUCUGGUCGCAG	5.52	6.07	–	–

Sequence	apparent Kd [1] [nM]	apparent Kd [2] [nM]	apparent Kd [3] [nM]	apparent Kd [4] [nM]
AUAUCUUGUCGAGGAUAUGUUGUAUUGAUCUGAAAACAUGAGGAUCACCCAUGUAUACGGUGGGAACAGAAGGUGAAUGUAGAA	574	715	–	–
UUUUACGCAGGAUAUACAUUUUUUUUAUUAUCCUCAUUAUUACAUGAGGAUCACCCAUGUAGAAGGGCGAUUUU	75.7	99.7	–	–
AUGAGUAAAGCAGGAUAUCUAUUGACUCUGUAACAUGAGGAUCACCCAUGUAGAGAAGGGCUAAUUCUUACUCUUCGGAGUUGA	10.2	11.7	–	–
UAAUAUUUAUGAUAUUAUUACAUUAGAAGGCUAUACAUGUGGAUACAUGAGGAUCACCCAUGUAUAGAGGAUAUAGACAUAUAU	357	537	–	–
CGCUAAUAAUUAAUAUUAAUUGUACAGGAUAUGUUACAUGAGGAUCACCCAUGUAUUGGGUUUAAACAGAAGGGUAUAUUAGCG	191	81.4	–	–
GUGUACAGAGGAUAUACAGGAGCUAGGAAACUAGCAACCUCACAUGAGGAUCACCCAUGUAGAAGGCUGUACAC	251	66.7	–	–
UCGCUGCGAGGAUAUACAUGAGGAUCACCCAUGUGCGGGUCCGGGUCUUCGUCCAUUGGUAGAAGGCGCAGUGA	45.3	554	–	–
UUCUGUGUGUGCUAGAGCUGCACAUGAGGAUCACCCAUGUACAGAAGGUGGACGCACACUGUGGCCAAGGAUAUGUAACAUGUU	6.68	7.15	–	–
GCACGAGACUAAGGAUAUGGAGUGUCUACAUUAAACAUGAGGAUCACCCAUGUAGGGAGUAUGAUUCAGAAGGUAGAGACGUGC	–	–	331	48.3
GGAUCGAGUGUGAGGAUAUACCACUGGAUACAGUGGUAGAAGGCACAUGAGGAUCACCCAUGUCCUUACGAUCC	81.4	436	–	–
UUUGUAAUGUCAGGAUAUAUAAUAAGUCAUACAGUAGAAGGGAUAAUAAUACUCAUGUACAUGAGGAUCACCCAUGUUAAAUAU	–	–	98.8	52.4
AGCUGGUGACAGCAAGAAAUUUCACAUGAGGAUCACCCAUGUAGAAGGCUGUACGGUUACCGUACAGAGGAUAUACAUAGAAAG	22.4	30.5	–	–
UUGCGGUAGGAGAAGGACAGAGGCUUCAUUACAUACAUGAGGAUCACCCAUGUAGGAUAUCCUACCUCACGCGGCCUCCUCCUG	6.9	10.3	–	–
UUUUACAUAGGAUAUAGUUUGUUGUACAUGAGGAUCACCCAUGUUUUUGUUUGUGCUUUUCUAGAAGGAUGUUUCU	29.2	25.4	–	–
GGCGAACAGGCUAACAUGAGGAUCACCCAUGUGGACUCAUGGUAGGAUAUGCUGUAGAAACUACAGCAGAAGGGCCGGUGAGCC	–	–	66.1	294
GGGUGGCGUAGAGGAUAUGUGGUACAUGAGGAUCACCCAUGUGCAUAUGAUGUUCGUGUGUCUUCAUAGAAGGCUACGUCGCUA	–	–	97	63
GUCCUACAUGAGGAUCACCCAUGUAAGGAUAUGCUAGCGGUCGGAAGACUGACUGCUAGCAGAAGGUACAUGAU	15	24.5	–	–
AUACACACGACAGGAUAUGGAAUGUAAGCUCAGAGACAUGAGGAUCACCCAUGUACCUGUCUUGCCCAGAAGGGUCGCAAAAGA	–	–	327	64.5
AUGCUAUACGAAGGAUAUGGUUACAUGAGGAUCACCCAUGUUAUGAUUGGUUACUUGUUUAGUUUCCAGAAGGUCGUAUAUUUA	51	235	–	–
AGAAAUCAUGUAGGAUAUGCAUGGCGAAGCUACGCAGAAGGACAUGAGGAUCACCCAUGUUAUAGCGUCCGAGAAAGGAUGCAA	27.9	187	–	–
GGAUAGGACAGAGGAUAUACGUGCUAGAGAUACUAUCAAAAUUUCCUCACAUGAGGAUCACCCAUGUAGAAGGCUGUCCUAUCG	270	52.1	–	–
ACAUACAUUCGAGGAUAUCGGUGAUUAAUUUUACGAGAAGGCGAUAUAAGAUAUAAUAUUUUAGACAUGAGGAUCACCCAUGUA	–	–	25.5	22.9
GGUAGAGACGUUAACAUGAGGAUCACCCAUGUCGAAGGAGAUGAGGAUAUCGUAUACGAUGUAUAUGAGAAGGCAUGGUCUGCC	–	–	24.4	11.7
GCCAUUUAUGUAGGAUAUGCGAGGCGAGCCUGAGCAGAAGGACAUGAGGAUCACCCAUGUAUUGCGGUUUAUGUUCAGAUCGCU	16.1	18.3	–	–
AUGGGUUAAGGAGGAUAUAGAGGGAGAAGUAAACAUGAGGAUCACCCAUGUAUUUAAUUAGUUUACUAGAAGGCUUGUGAUUGU	–	–	33.6	41.5
UGUCGGAGCAGAGGAUAUUACAUGAGGAUCACCCAUGUAUGAACAAAUAGCUGGAAACAGCAAUGUAAGAAGGCUGCUCCGACA	5.82	7.45	–	–
AAAGGUGCAGGAUAUGCGUGGAAAAAGUGUAUUCAAAAAAAACAUGAGGAUCACCCAUGUAGAAGGGUACCAAA	65.9	180	–	–
